Consider one molecule from ChEMBL document CHEMBL1151472, “In vitro interactions between tacrolimus and azoles against Candida albicans determined by different methods” (2008).

Common to all, as to format: functional
Assay [1] relates to Candida albicans. The assay can be described thus: Antimicrobial activity against azole-resistant Candida albicans isolate CA10 assessed as growth at 0.25 ug/ml cotreated with 0.063 ug/ml calcineurin signaling inhibitor Tacrolimus after 48 hrs by microdilution checkboard technique relative to control. Set-up: scale not given: the % may be the effect or the level left. In outline:
(§1)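 Checkerboard microdilution in RPMI 1640 (pH 7.0, 2% dextrose, 0.165 M MOPS). Azole dilutions run along columns and FK506 along rows, at 4× final concentration. Final inoculum 2.5 × 10^3 CFU/ml from Sabouraud-subcultured cells. Incubated 35°C for 48 h; OD read at 492 nm. Background from microorganism-free plates subtracted. Growth % = well OD / drug-free well OD. Triplicate on different days, values averaged.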
On the technique in general: In broth dilution the organism is exposed to a series of concentrations in liquid medium.

Assay [2] deals with Candida albicans. Kind of assay: Antimicrobial activity against azole-resistant Candida albicans isolate CA10 assessed as growth at 1 ug/ml cotreated with 0.063 ug/ml calcineurin signaling inhibitor Tacrolimus after 48 hrs by microdilution checkboard technique relative to control. The arrangement: scale not given: the % may be the effect or the level left. The essentials:
(§2)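 Checkerboard microdilution in MOPS-buffered RPMI 1640 (pH 7.0, 2% dextrose). Final ranges: azole 0.125–128 μg/ml (FLC) or 0.008–8 μg/ml (ITR, VRC), tacrolimus 0.002–0.125 μg/ml; solvent 1% in single-drug wells. Inoculum 2.5 × 10^3 CFU/ml, 35°C, 48 h. Growth % = background-subtracted OD492 of each well / drug-free well. Triplicate on different days.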

The test system of assay [3] is Candida albicans. The assay can be described thus: Antimicrobial activity against azole-resistant Candida albicans isolate CA10 assessed as growth at 0.125 ug/ml co-treated with 0.016 ug/ml calcineurin signaling inhibitor tacrolimus after 48 hrs by microdilution checkboard technique relative to control. The arrangement: scale not given: the % may be the effect or the level left. In outline:
as §2

The test system of assay [4] is Candida albicans. Kind of assay: Antimicrobial activity against azole-resistant Candida albicans isolate CA10 assessed as growth at 4 ug/ml cotreated with 0.016 ug/ml calcineurin signaling inhibitor Tacrolimus after 48 hrs by microdilution checkboard technique relative to control. The arrangement: scale not given: the % may be the effect or the level left. In outline:
(§3)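 CA10 in RPMI 1640 with 2% dextrose and 0.165 M MOPS, pH 7.0. Checkerboard used twofold dilutions, with azole alone in row H and the drug-free growth control in well H1. Final inoculum was 2.5 × 10^3 CFU/ml, incubated 35°C for 48 h, with OD read at 492 nm. Growth % = background-subtracted well OD / drug-free well OD. Run in triplicate on different days.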

Assay [5] relates to Candida albicans. Kind of assay: Antimicrobial activity against azole-resistant Candida albicans isolate CA10 assessed as growth at 0.125 ug/ml cotreated with 0.008 ug/ml calcineurin signaling inhibitor tacrolimus after 48 hrs by microdilution checkerboard technique relative to control. The arrangement: scale not given: the % may be the effect or the level left. In outline:
as §2

For assay [6], the system named is Candida albicans. Kind of assay: Antimicrobial activity against azole-resistant Candida albicans isolate CA10 assessed as growth at 0.125 ug/ml cotreated with 0.002 ug/ml calcineurin signaling inhibitor Tacrolimus after 48 hrs by microdilution checkboard technique relative to control. Set-up: scale not given: the % may be the effect or the level left. The essentials:
as §2

The subject of assay [7] is Candida albicans. Kind of assay: Antimicrobial activity against azole-resistant Candida albicans isolate CA10 assessed as growth at 8 ug/ml cotreated with 0.002 ug/ml calcineurin signaling inhibitor Tacrolimus after 48 hrs by microdilution checkboard technique relative to control. The arrangement: scale not given: the % may be the effect or the level left. In outline: as §3

Assay [8] relates to Candida albicans. Kind of assay: Antimicrobial activity against azole-resistant Candida albicans isolate CA10 assessed as growth at 128 ug/ml cotreated with 0.002 ug/ml calcineurin signaling inhibitor Tacrolimus after 48 hrs by microdilution checkboard technique relative to control. The arrangement: scale not given: the % may be the effect or the level left. In outline: as §2

The subject of assay [9] is Candida albicans. The assay can be described thus: Antimicrobial activity against azole-resistant Candida albicans isolate CA10 assessed as growth at 0.25 ug/ml co-treated with 0.008 ug/ml calcineurin signaling inhibitor tacrolimus after 48 hrs by microdilution checkboard technique relative to control. The arrangement: scale not given: the % may be the effect or the level left. In outline:
as §1

Assay [10] relates to Candida albicans. The assay can be described thus: Antimicrobial activity against azole-resistant Candida albicans isolate CA10 assessed as growth at 0.5 ug/ml cotreated with 0.008 ug/ml calcineurin signaling inhibitor tacrolimus after 48 hrs by microdilution checkerboard technique relative to control. Set-up: scale not given: the % may be the effect or the level left. In outline:
as §2

The test system of assay [11] is Candida albicans. The assay can be described thus: Antimicrobial activity against azole-resistant Candida albicans isolate CA10 assessed as growth at 1 ug/ml cotreated with 0.008 ug/ml calcineurin signaling inhibitor Tacrolimus after 48 hrs by microdilution checkboard technique relative to control. Set-up: scale not given: the % may be the effect or the level left. The essentials: as §2

Assay [12] deals with Candida albicans. The assay can be described thus: Antimicrobial activity against azole-resistant Candida albicans isolate CA10 assessed as growth at 2 ug/ml cotreated with 0.008 ug/ml calcineurin signaling inhibitor Tacrolimus after 48 hrs by microdilution checkboard technique relative to control. Set-up: scale not given: the % may be the effect or the level left. In outline:
as §2

Assay [13] has as its system Candida albicans. The assay can be described thus: Antimicrobial activity against azole-resistant Candida albicans isolate CA10 assessed as growth at 4 ug/ml cotreated with 0.004 ug/ml calcineurin signaling inhibitor tacrolimus after 48 hrs by microdilution checkerboard technique relative to control. Set-up: scale not given: the % may be the effect or the level left. In outline:
as §3

Assay [14] relates to Candida albicans. Kind of assay: Antimicrobial activity against azole-resistant Candida albicans isolate CA10 assessed as growth at 128 ug/ml cotreated with 0.004 ug/ml calcineurin signaling inhibitor Tacrolimus after 48 hrs by microdilution checkboard technique relative to control. The arrangement: scale not given: the % may be the effect or the level left. The essentials: as §2

In assay [15] the test system is Candida albicans. Kind of assay: Antimicrobial activity against azole-resistant Candida albicans isolate CA10 assessed as growth at 1 ug/ml after 48 hrs by microdilution checkerboard technique relative to control. In outline: as §2
Assay [16] deals with Candida albicans. The assay can be described thus: Antimicrobial activity against azole-resistant Candida albicans isolate CA10 assessed as growth at 4 ug/ml after 48 hrs by microdilution checkerboard technique relative to control. In outline:
as §3

In assay [17] the test system is Candida albicans. The assay can be described thus: Antimicrobial activity against azole-resistant Candida albicans isolate CA10 assessed as growth at 0.016 ug/ml after 48 hrs by microdilution checkerboard technique relative to control. In outline: as §2
Assay [18] relates to Candida albicans. The assay can be described thus: Antimicrobial activity against azole-susceptible Candida albicans isolate CA8 after 48 hrs by broth microdilution method. To be noted: isolate CA8, 48 h. The essentials: (§4)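 CLSI M27-A2 broth microdilution was run in RPMI 1640 (pH 7.0, 2% dextrose, 0.165 M MOPS). Inoculum was 2.5 × 10^3 CFU/ml, incubated 35°C for 48 h without shaking. Plates were read visually (0–5 scale) and at OD 492 nm. MIC80 = lowest concentration giving an 80% absorbance decrease vs drug-free control. Triplicate.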

Assay [19] deals with Candida albicans. Kind of assay: Antimicrobial activity against azole-susceptible Candida albicans isolate CA129 after 48 hrs by broth microdilution method. To be noted: isolate CA129, 48 h. The essentials:
as §4

For assay [20], the system named is Candida albicans. Kind of assay: Antimicrobial activity against azole-resistant Candida albicans isolate CA16 after 48 hrs by broth microdilution method. To be noted: isolate CA16, 48 h. The essentials: as §4
In assay [21] the test system is Candida albicans. Kind of assay: Antimicrobial activity against azole-susceptible Candida albicans isolate CA8 co-treated with calcineurin signaling inhibitor tacrolimus after 48 hrs by microdilution checkerboard technique. The conditions noted are these: isolate CA8, 48 h. In outline:
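Checkerboard microdilution in MOPS-buffered RPMI 1640 (pH 7.0, 2% dextrose) with 2.5 × 10^3 CFU/ml for 48 h at 35°C. Final FK506 was 0.002–0.125 μg/ml. Azole finals were FLC 0.125–128 μg/ml, and ITR and VRC 0.008–8 μg/ml. MIC80 is an 80% OD492 decrease vs drug-free control. Interaction was scored by FICI (synergy ≤0.5, antagonism >4) and by ΔE from triplicates.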

The test system of assay [22] is Candida albicans. Kind of assay: Antimicrobial activity against azole-resistant Candida albicans isolate CA10 assessed as growth at 0.5 ug/ml co-treated with 0.125 ug/ml calcineurin signaling inhibitor tacrolimus after 48 hrs by microdilution checkboard technique relative to control. The arrangement: scale not given: the % may be the effect or the level left. The essentials: as §2

Assay [23] relates to Candida albicans. Kind of assay: Antimicrobial activity against azole-resistant Candida albicans isolate CA10 assessed as growth at 8 ug/ml cotreated with 0.125 ug/ml calcineurin signaling inhibitor Tacrolimus after 48 hrs by microdilution checkboard technique relative to control. The arrangement: scale not given: the % may be the effect or the level left. In outline:
as §3

≈ marks a conversion by molar mass, not a printed value.

One may read the MIC as the lowest concentration that inhibits growth of the organism. Turning to `OC(Cn1cncn1)(Cn1cncn1)c1ccc(F)cc1F` [FLUCONAZOLE], the Activity with Candida albicans [1] was found to be 11%; with Candida albicans [2], 18%; in the assay on Candida albicans [3] it was 38%; in the assay on Candida albicans [4] it was 18%; in the assay with Candida albicans [5], 60%; with Candida albicans [6], 76%. Also, the Activity in the assay with Candida albicans [7] amounted to 38%; with Candida albicans [8], 44%; with Candida albicans [9], 39%; with Candida albicans [10], 34%; in the assay on Candida albicans [11], 25%; in the assay on Candida albicans [12] it was 22%. For the same molecule, the Activity with Candida albicans [13] is 46%; with Candida albicans [14], 45%; with Candida albicans [15], 56%; in the assay with Candida albicans [16] it was 53%; with Candida albicans [17] it was 96%; with Candida albicans [22], 6%. In addition, the Activity in the assay with Candida albicans [23] was 2%. The MIC with Candida albicans [18] is 0.25 µg/mL (≈ 0.816 µM); in the assay with Candida albicans [19], 0.5 µg/mL (≈ 1.63 µM); with Candida albicans [20], 64 µg/mL (≈ 209 µM); in the assay with Candida albicans [21], 66 µg/mL.
